Laboratory results taken from ChEMBL document CHEMBL1828575, “Design, synthesis and antiproliferative activities of biarylolefins based on polyhydroxylated and carbohydrate scaffolds” (Eur J Med Chem, 2011).

How the values were obtained:
Assay type in all cases: functional
[1] = system: NCI/ADR-RES; test: Antitumor activity against human NCI/ADR-RES cells after 48 hrs by SRB assay
In short: (§1)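 NCI60 panel in RPMI 1640 with 5% FBS and 2 mM L-glutamine. Cells were plated at 5000–40,000/well by doubling time, held 24 h, then time-zero plates were TCA-fixed. Five concentrations (10-fold or half-log dilutions of DMSO stocks) were applied for 48 h at 37 °C, 5% CO2. Cells were fixed with cold TCA (10% final adherent, 16% suspension) and stained with 0.4% SRB. Bound dye was dissolved in 10 mM Tris and read at 515 nm. GI50, TGI and LC50 were calculated per line.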

[2] = system: 786-0; test: Antitumor activity against human 786-0 cells after 48 hrs by SRB assay; settings: 786-0, 48 h; in short: as §1
[3] = system: SNB-75; test: Antitumor activity against human SNB75 cells after 48 hrs by SRB assay; settings: SNB-75, 48 h
In short: (§2)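 NCI60 panel cells grown in RPMI 1640 with 5% FBS and 2 mM L-glutamine, plated at 5000–40,000 cells/well and preincubated 24 h at 37 °C, 5% CO₂. Compound was added from DMSO at five concentrations, 10-fold or 1/2 log dilutions, then incubated 48 h.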

[4] = system: SN12C; test: Antitumor activity against human SN12C cells after 48 hrs by SRB assay; in short: as §2
[5] = system: NCI-H460; test: Antitumor activity against human NCI-H460 cells after 48 hrs by SRB assay; settings: NCI-H460, 48 h; in short: as §1
[6] = system: OVCAR-5; test: Antitumor activity against human OVCAR5 cells after 48 hrs by SRB assay; settings: OVCAR-5, 48 h; in short: as §1
[7] = system: SK-MEL-5; test: Cytotoxicity against human SK-MEL-5 cells assessed as cellular growth at 10 uM after 48 hrs by SRB assay
In short: (§3)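 NCI-60 panel lines grown in RPMI 1640 with 5% FBS and 2 mM L-glutamine. Plated at 5000–40,000 cells/well and preincubated 24 h at 37 °C, 5% CO₂, with time-zero plates fixed in TCA. Compounds, dissolved in DMSO and diluted in medium, were applied for 48 h. Cells were TCA-fixed (10% final for adherent, 16% for suspension) and stained with 0.4% SRB in 1% acetic acid. Dye was solubilised in 10 mM Tris base and read at 515 nm; growth was expressed as a percentage of untreated control.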

[8] = system: CAKI-1; test: Antitumor activity against human Caki1 cells after 48 hrs by SRB assay; settings: CAKI-1, 48 h; in short: as §1
[9] = system: ACHN; test: Antitumor activity against human ACHN cells after 48 hrs by SRB assay; in short: as §1
[10] = system: NCI-H23; test: Antitumor activity against human NCI-H23 cells after 48 hrs by SRB assay; settings: NCI-H23, 48 h; in short: as §1
[11] = system: T47D; test: Cytotoxicity against human T47D cells assessed as cellular growth at 10 uM after 48 hrs by SRB assay; in short: as §3
[12] = Antitumor activity against human Hs 578T cells after 48 hrs by SRB assay; in short: as §1
[13] = system: OVCAR-4; test: Cytotoxicity against human OVCAR4 cells assessed as cellular growth at 10 uM after 48 hrs by SRB assay; in short: as §3
[14] = system: SNB-19; test: Cytotoxicity against human SNB19 cells assessed as cellular growth at 10 uM after 48 hrs by SRB assay; in short: as §3
[15] = system: PC-3; test: Antitumor activity against human PC3 cells after 48 hrs by SRB assay; settings: PC-3, 48 h; in short: as §1
[16] = system: KM12; test: Cytotoxicity against human KM12 cells assessed as cellular growth at 10 uM after 48 hrs by SRB assay
In short: (§4)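 NCI60 single-dose screen of cells in RPMI 1640 with 5% FBS and 2 mM L-glutamine, preincubated 24 h at 37 °C, 5% CO₂. Cells were then exposed 48 h to compound added from DMSO stock. TCA-fixed, stained with 0.4% SRB in 1% acetic acid, dye solubilised in 10 mM Tris base and read at 515 nm. Growth is given as percent of untreated control.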

[17] = system: SK-MEL-2; test: Cytotoxicity against human SK-MEL-2 cells assessed as cellular growth at 10 uM after 48 hrs by SRB assay; in short: as §3
[18] = system: MCF7; test: Cytotoxicity against human MCF7 cells at 10^-5 M after 72 hrs by MTS assay; settings: MCF7, 72 h, read-out: GI
[19] = system: HT-29; test: Cytotoxicity against human HT-29 cells assessed as cellular growth at 10 uM after 48 hrs by SRB assay; in short: as §4
[20] = read-out: LC50 (the source's name)
[21] = read-out: pLC50 (the source's name) (converted)

## COc1ccc(/C(=C2/O[C@@H]([C@H]3COC(C)(C)O3)[C@H]3OC(C)(C)O[C@@H]23)c2cc(OC)c(OC)c(OC)c2)cc1O
[1]
  GI50: 2.52 µM
  LC50: > 100 µM
  TGI: 6.91 µM
[2]
  GI50: 21.2 µM
  LC50: > 100 µM
  TGI: 60.6 µM
[3]
  GI50: 1.8 µM
  TGI: 6.31 µM
[3]; [20]
  CC50: 53.5 µM
[4]; read-out: GI50
  GI50: 5.82 µM
[4]; [20]
  CC50: > 100 µM
[4]; read-out: TGI
  TGI: > 100 µM
[4]; read-out: pGI50 (converted)
  GI50: 5.62 µM
[4]; [21]
  CC50: > 100 µM
[4]; read-out: pTGI
  TGI: > 100 µM
[5]; read-out: GI50
  GI50: 4.31 µM
[5]; [20]
  CC50: > 100 µM
[5]; read-out: TGI
  TGI: > 100 µM
[5]; read-out: pGI50 (converted)
  GI50: 4.27 µM
[5]; [21]
  CC50: > 100 µM
[5]; read-out: pTGI
  TGI: > 100 µM
[6]; read-out: GI50
  GI50: > 1 µM
[6]; [20]
  CC50: > 100 µM
[6]; read-out: TGI
  TGI: > 100 µM
[6]; read-out: pGI50 (converted)
  GI50: 100 µM
[6]; [21]
  CC50: > 100 µM
[6]; read-out: pTGI (converted)
  TGI: > 100 µM
[7]
  Activity: 59.59%
[8]; read-out: GI50
  GI50: 3.73 µM
[8]; [20]
  CC50: 29.8 µM
[8]; read-out: TGI
  TGI: > 100 µM
[8]; read-out: pGI50 (converted)
  GI50: 37.2 µM
[8]; [21]
  CC50: > 100 µM
[8]; read-out: pTGI (converted)
  TGI: > 100 µM
[9]; read-out: GI50
  GI50: 9.31 µM
[9]; [20]
  CC50: > 100 µM
[9]; read-out: TGI
  TGI: > 100 µM
[9]; read-out: pGI50 (converted)
  GI50: 9.33 µM
[9]; [21]
  CC50: > 100 µM
[9]; read-out: pTGI
  TGI: > 100 µM
[10]; read-out: GI50
  GI50: 7.98 µM
[10]; [20]
  CC50: > 100 µM
[10]; read-out: TGI
  TGI: 46 µM
[10]; read-out: pGI50 (converted)
  GI50: 7.94 µM
[10]; [21]
  CC50: > 100 µM
[10]; read-out: pTGI (converted)
  TGI: 45.7 µM
[11]
  Activity: 120.98%
[12]
  GI50: 2.83 µM
  TGI: 7.88 µM
[12]; [20]
  CC50: > 100 µM
[13]
  Activity: 99.15%
[14]
  Activity: 47.41%
[15]; read-out: GI50
  GI50: 5.11 µM
[15]; [20]
  CC50: > 100 µM
[15]; read-out: TGI
  TGI: > 100 µM
[15]; read-out: pGI50 (converted)
  GI50: 5.13 µM
[15]; [21]
  CC50: > 100 µM
[15]; read-out: pTGI
  TGI: > 100 µM
[16]
  Activity: 26.71%
[17]
  Activity: 103.26%
[18]
  inhibition of growth at 10 µM: 20%
[19]
  Activity: 107.45%
